Experimental findings from ChEMBL document CHEMBL1255433 (Antimicrob Agents Chemother, 2010) are described below.

SMILES strings stand for the structures. The source made the active and inactive calls. The rule behind the calls is not given here. Some results are limits rather than exact numbers.

Test [1] concerns Plasmodium falciparum. Description: Antiplasmodial activity against artemisinin-tolerant Plasmodium falciparum F32-Tanzania assessed as time required to reach 5% parasitaemia at 0.1 uM treated for 96 hrs. Type of test: functional. In short, it runs like this:
(§1)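 Sorbitol-synchronized ring cultures (5% parasitemia, 2.5% hematocrit) in O+ human RBCs, RPMI with 5% human serum, 37°C, 5% CO2. Medium was swapped for artemisinin-containing medium for 48 or 96 h, then washed out and culture resumed drug-free. Parasitemia was tracked to record days to reach 5%; cultures with no parasites by day 21 were scored as no recovery. Runs were done at least three times, except 48 h/70 μM and the 96 h conditions, which were done once.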

Test [2] concerns Plasmodium falciparum. Description: Antiplasmodial activity against artemisinin-tolerant Plasmodium falciparum F32-Tanzania assessed as decrease in occurrence of normal parasite cell cycle at 9 uM measured after 24 to 30 hrs of drug removal by rhodamine 123 staining. It is filed as functional, organism-based. In short, it runs like this:
(§2)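 Infected RBCs were stained with R123 (1 μg/ml in RPMI, 37°C, 5 min), washed, and incubated 30 min under culture conditions. Nuclei were counterstained with DAPI (1 μg/ml, 37°C, 20 min). Thin smears were read the same day by epifluorescence; R123-positive (polarized mitochondria) parasites were scored as viable.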

For test [3], the system named is Plasmodium falciparum. Description: Antiplasmodial activity against artemisinin-tolerant Plasmodium falciparum F32-Tanzania assessed as parasitaemia at 9 uM after 48 hrs by rhodamine 123 staining. Type of test: functional. In short, it runs like this:
as §2

Test [4] has as its system Plasmodium falciparum. Description: Antiplasmodial activity against artemisinin-tolerant Plasmodium falciparum F32-Tanzania assessed as decrease in appearance of late-stage parasites at 9 uM after 48 hrs by FACS analysis. It is filed as functional, organism-based. In a few lines: (§3)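 Samples were stained with DAPI (1 μg/ml) and analysed immediately by flow cytometry (400,000 events). Gates were calibrated with uninfected RBCs, sorbitol-synchronized rings, and magnetically isolated trophozoites and schizonts.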

Test [5] deals with Plasmodium falciparum. Description: Antiplasmodial activity against artemisinin-tolerant Plasmodium falciparum F32-Tanzania assessed as decrease in appearance of late trophozoites at 9 uM measured after 24 to 30 hrs of drug removal by rhodamine 123 staining. It is filed as functional, organism-based. In short, it runs like this: as §2
The test system of test [6] is Plasmodium falciparum. Description: Antiplasmodial activity against artemisinin-tolerant Plasmodium falciparum F32-Tanzania assessed as decrease in appearance of late trophozoites at 9 uM after 24 hrs by rhodamine 123 staining. It is filed as functional, organism-based. In a few lines: as §2
Test [7] deals with Plasmodium falciparum. Description: Antiplasmodial activity against artemisinin-tolerant Plasmodium falciparum F32-Tanzania assessed as time required to reach 5% parasitaemia at 18 uM treated for 48 hrs. It is filed as functional. In short, it runs like this: as §1
Test [8] concerns Plasmodium falciparum. Description: Antiplasmodial activity against artemisinin-tolerant Plasmodium falciparum F32-Tanzania assessed as inhibition of parasite growth at 9 uM after 48 hrs by FACS analysis in presence of sorbitol. It is filed as functional, organism-based. In general terms: Flow cytometry measures light scatter and fluorescence of single cells or particles in a stream.

For test [9], the system named is Plasmodium falciparum. Nature of the test: Antiplasmodial activity Plasmodium falciparum F32-Tanzania assessed as decrease in appearance of mature parasite forms at 9 uM measured after 24 to 30 hrs of drug removal by rhodamine 123 staining. It is filed as functional, organism-based. In a few lines: as §2
The test system of test [10] is Plasmodium falciparum. Nature of the test: Antiplasmodial activity against artemisinin-tolerant Plasmodium falciparum F32-Tanzania assessed as decrease in appearance of late-stage parasites at 9 uM measured after 24 hrs of drug removal by FACS analysis. It is filed as functional, organism-based. In short, it runs like this: as §3
The test system of test [11] is Plasmodium falciparum. Nature of the test: Antiplasmodial activity against Plasmodium falciparum F32-Tanzania assessed as inhibition of parasite growth at 35 uM treated for 48 hrs. It is filed as functional, organism-based. In short, it runs like this: as §1
The test system of test [12] is Plasmodium falciparum. Nature of the test: Antiplasmodial activity against artemisinin-tolerant Plasmodium falciparum F32-Tanzania assessed as time required to reach 5% parasitaemia at 9 uM treated for 48 hrs. Type of test: functional. In a few lines:
as §1

Test [13] concerns Plasmodium falciparum. Nature of the test: Antiplasmodial activity against artemisinin-tolerant Plasmodium falciparum F32-Tanzania assessed as decrease in parasite recovery time at 9 uM treated for 48 hrs in presence of 0.5 uM MDR1 inhibitor penfluridol. Type of test: functional, organism-based.
For test [14], the system named is Plasmodium falciparum. Description: Antiplasmodial activity against artemisinin-tolerant Plasmodium falciparum F32-Tanzania assessed as time required to reach 5% parasitaemia at 70 uM treated for 48 hrs. It is filed as functional. In short, it runs like this:
as §1

The test system of test [15] is Plasmodium falciparum. Nature of the test: Antiplasmodial activity against artemisinin-tolerant Plasmodium falciparum F32-Tanzania assessed as inhibition of parasite growth at 9 uM measured after 24 to 30 hrs of drug removal by FACS analysis in presence of sorbitol. Type of test: functional, organism-based.
Test [16] deals with Plasmodium falciparum. Nature of the test: Antiplasmodial activity against Plasmodium falciparum F32-Tanzania assessed as time required to reach 5% parasitaemia at 18 uM treated for 48 hrs. It is filed as functional. In short, it runs like this: as §1
In test [17] the test system is Plasmodium falciparum. Nature of the test: Antiplasmodial activity against Plasmodium falciparum F32-Tanzania assessed as inhibition of parasite growth at 0.1 uM treated for 96 hrs. Type of test: functional, organism-based. In short, it runs like this: as §1
For test [18], the system named is Plasmodium falciparum. Nature of the test: Antiplasmodial activity against Plasmodium falciparum F32-Tanzania assessed as inhibition of parasite growth at 70 uM treated for 48 hrs. It is filed as functional, organism-based. In a few lines: as §1
Test [19] deals with Plasmodium falciparum. Nature of the test: Antiplasmodial activity Plasmodium falciparum F32-Tanzania assessed as decrease in appearance of parasite quiescent rings at 9 uM after 48 hrs by rhodamine 123 staining. Type of test: functional, organism-based. In short, it runs like this:
as §2

The subject of test [20] is Plasmodium falciparum. Description: Antiplasmodial activity against Plasmodium falciparum F32-Tanzania assessed as time required to reach 5% parasitaemia at 9 uM treated for 48 hrs. Type of test: functional. In short, it runs like this:
as §1

Test [21] deals with Plasmodium falciparum. Nature of the test: Antiplasmodial activity against artemisinin-tolerant Plasmodium falciparum F32-Tanzania assessed as decrease in appearance of late schizonts at 9 uM measured after 24 to 30 hrs of drug removal by rhodamine 123 staining. Type of test: functional, organism-based. In short, it runs like this:
as §2

The test system of test [22] is Plasmodium falciparum. Description: Antiplasmodial activity against artemisinin-tolerant Plasmodium falciparum F32-Tanzania assessed as decrease in appearance of late-stage parasites at 9 uM after 24 hrs by FACS analysis. Type of test: functional, organism-based. In short, it runs like this: as §3
Test [23] deals with Plasmodium falciparum. Description: Antiplasmodial activity against artemisinin-tolerant Plasmodium falciparum F32-Tanzania assessed as time required to reach 5% parasitaemia at 35 uM treated for 48 hrs. Type of test: functional. In a few lines: as §1
Test [24] relates to Plasmodium falciparum. Nature of the test: Antiplasmodial activity against artemisinin-tolerant Plasmodium falciparum F32-Tanzania assessed as decrease in appearance of late trophozoites at 9 uM after 48 hrs by rhodamine 123 staining. Type of test: functional, organism-based. In a few lines:
as §2

The subject of test [25] is Plasmodium falciparum. Nature of the test: Antiplasmodial activity against artemisinin-tolerant Plasmodium falciparum F32-Tanzania assessed as time required to reach 5% parasitaemia at 1 uM treated for 96 hrs. Type of test: functional. In short, it runs like this:
as §1

Test [26] relates to Plasmodium falciparum. Nature of the test: Antiplasmodial activity against Plasmodium falciparum F32-Tanzania assessed as inhibition of parasite growth at 1 uM treated for 96 hrs. Type of test: functional, organism-based. In a few lines:
as §1

Test [27] concerns Plasmodium falciparum. Nature of the test: Antiplasmodial activity against artemisinin-tolerant Plasmodium falciparum F32-Tanzania assessed as time required to reach 5% parasitaemia at 2.6 uM treated for 48 hrs. Type of test: functional. In a few lines: (§4)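 Sorbitol-synchronized ring-stage cultures at 5% parasitemia and 2.5% hematocrit in human O+ erythrocytes, in RPMI with human serum at 37°C under 5% CO2. Drug-containing medium for 48 h, then RPMI wash and return to drug-free culture. Endpoint was days to reach 5% parasitemia, followed up to 21 days. Three or more independent experiments; mean ± SD.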

The subject of test [28] is Plasmodium falciparum. Description: Antiplasmodial activity against Plasmodium falciparum F32-Tanzania assessed as time required to reach 5% parasitaemia at 2.6 uM treated for 48 hrs. It is filed as functional. In short, it runs like this:
as §4

For test [29], the system named is Plasmodium falciparum. Nature of the test: Antiplasmodial activity against artemisinin-tolerant Plasmodium falciparum F32-Tanzania assessed as time required to reach 5% parasitaemia at 0.2 uM treated for 48 hrs. It is filed as functional. In a few lines:
as §4

The test system of test [30] is Plasmodium falciparum. Description: Antiplasmodial activity against Plasmodium falciparum F32-Tanzania assessed as time required to reach 5% parasitaemia at 0.2 uM treated for 48 hrs. Type of test: functional. In a few lines: as §4

Consider `C[C@@H]1CC[C@H]2[C@@H](C)C(=O)O[C@@H]3O[C@@]4(C)CC[C@@H]1[C@]32OO4` [ARTEMISININ], for which the Time is 15 days in test [1]; 7 days in [7]; 6 days in test [12]; 17 days in [14]; “<=17 day” in [16]; 16 days in test [20]. The Time amounted to 11 days in [23] and 16 days in test [25]. The outcome in [2], in test [5], in [10] and in test [21] was inactive. The Activity in test [3] was determined as 0.1%. In addition, the outcome in test [4], in test [6], in test [9], in test [13], in [19] and in test [22] was Active. The outcome in [24] was Active. Moreover, the inhibition result in [8], in test [11], in [15], in [17], in test [18] and in test [26] was “Active” each time.

Regarding `C[C@H]1[C@H](OC(=O)CCC(=O)O)O[C@@H]2O[C@@]3(C)CC[C@H]4[C@H](C)CC[C@@H]1[C@@]24OO3` [ARTESUNATE], the Time came to 6 days in [27], 8 days in test [12], 15 days in test [20] and 14 days in [28].

Take `CCN(CC)CCCC(C)Nc1ccnc2cc(Cl)ccc12` (configuration not stated) [CHLOROQUINE]: the Time in test [29] and in [30] was 14 days in each case.
